The chains are these.
B1: tRNA (parent)
chain: GUUCCGUUGGCGUAAUGGUAACGCGUCUCCCUCCUAAGGAGAAGACUGCGGGUUCGAGUCCCGUACGGAACG

Fewer inactive variants are shown than the library holds.

In the data set the parent is B1. The data set can be described thus: yeast fitness relative to wild type (ratio to wild type); higher = fitter; tRNA-Arg(CCU), competitive growth, 37 C, YPD. In outline: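 Start and end populations of a pooled competition were compared by 100-nucleotide paired-end sequencing of gene amplicons. The Saccharomyces cerevisiae strains carried tRNA-Arg(CCU) gene variants at the native genomic locus, synthesised with a 3% per-site mutation rate at 69 sites, and competed in YPD at 37°C for 24 hours in six parallel replicates. Darwinian fitness relative to wild type was based on the change in genotype frequencies. Genotypes required ≥ 100 starting reads, and estimates < 0.5 were set to 0.5.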
On to G6C U7C A21U G44A, for which the yeast fitness is at most 0.5. Regarding C27A A36G A43G C55U C60U, the yeast fitness was at most 0.5. As to G9A A15U A20G G44C C61U, the yeast fitness is at most 0.5.

A14G C22U A37G A70C: the yeast fitness was at most 0.5. As for U2A G23C C31U, the figure is at most 0.5. To C34G C49G C61U U64A belongs at most 0.5; to U3A C30G C33U G67U, at most 0.5.

In the case of U8C A15C A45C, the yeast fitness came out at 0.674. As for C4U G44C A69U A70G, the yeast fitness is at most 0.5.

Turning to A14G U35C A57G, the yeast fitness was at most 0.5.

In the case of C4U C30A A43G, the yeast fitness was found to be 0.728. As for U2G G18A C29G C31G, the figure is at most 0.5; as for G23C U26C A37G A40G A42G U64C, at most 0.5; as for A21U C60U G67U, at most 0.5. On to C4G U16C G44A G48A G50C C66G, for which the yeast fitness is at most 0.5. As for U8G C11A C24A C29A C34U C61G A65C, the figure is at most 0.5; as for G48A U54C C66U, at most 0.5.

For G18C U47A, the yeast fitness is 0.553. In the case of C49U G68A, the yeast fitness was found to be 0.85. As for C5U G18A A40U U47C, the figure is 0.501; as for A14C C30A, 0.576. To A14G A42G C46G A57G belongs at most 0.5; to C46U A65U, 0.883; to U2G C34G G39C G41C G67C, at most 0.5. With C11A C55A C66A, the yeast fitness is at most 0.5.

In the case of A43C G44A, the yeast fitness worked out at 1.01.

On to G10A G17A A36G G38C A45U C46U G67U, for which the yeast fitness was at most 0.5. To A20G C22U A43G belongs 0.624. For C11U U19A A42G U59A C60U, the yeast fitness is at most 0.5. As for U28C G38C G51C, the figure is at most 0.5; as for G23A C34U C66U, 0.586.

Consider A45G A69C, for which the yeast fitness was determined as 0.912. As for U13A C22A C46U, the figure is 0.633; as for U7G G18C C31A, at most 0.5. As for G23U U54G, the yeast fitness was at most 0.5. To G6C C24A C31U G38C belongs at most 0.5; to A20G A42G, 0.969; to U8C A65U A69C, 0.615. On to U19G A21U C46U C66U, for which the yeast fitness came to 0.532. In the case of A20C A21G A57C, the yeast fitness was 0.531. As for U8A U32G A36C U47G, the figure is at most 0.5. To C5A C30U G41C belongs at most 0.5; to G6C C34U, 0.648. As for A36U C61U C66U, the figure is 0.582; as for C61A C66G, 0.572; as for U19A C24U, 1.03.

For U32G C62A, the yeast fitness came out at 0.512. With C33A U35G C49U A65U, the yeast fitness is at most 0.5. To A15U A21C C24G C29U A42C belongs at most 0.5. As for U26A U64G A65U A69C, the figure is at most 0.5; as for A40U A70G, 0.934. To C31A G68U A69C belongs at most 0.5. Turning to G38C A65C, the yeast fitness is 0.578. As for C5A A14U C24U A40C, the figure is 0.564. As for U2C G17A A43C C49U U54A G56C A65U A70C, the figure is at most 0.5; as for G6A G12A, 0.764. As for G18C U19G A45C G67A, the figure is at most 0.5. Consider G12A C61G C62A A70G, for which the yeast fitness is at most 0.5. As for C5G A14C C29A C31G A65C, the yeast fitness is at most 0.5. To U2C G23C C31G C33U A42G G67U belongs at most 0.5. As for G39A G67C, the figure is 0.825; as for C4G A15C, 0.719; as for G12C C30U C66A, at most 0.5. On to A15G C24G C29U C34G U35C U54G G67C, for which the yeast fitness was at most 0.5. As for U19A G25A A37U A42G C55U, the figure is at most 0.5; as for U7C U16G U28A C49G A57C G67U, at most 0.5; as for G9C A42U, 0.624. To G6C A57G A65G C66U belongs 0.537. To G9C U13C A20G C31G A57G belongs at most 0.5; to C11G C29A C60U U64A, at most 0.5. For the variant C4G G17C C33A G56C A70C, the yeast fitness came out at 0.542. G6C C24G C27G C29A C34U U53A A70G: the yeast fitness is at most 0.5.

As to C4U C11U A45U A57U, the yeast fitness came out at 0.655. To C5G U7G A20G belongs at most 0.5; to C11G A15U C24G A40G C62U, at most 0.5; to G6C C11A U32A A42G C55U C61U, at most 0.5. As for A43C A57C A69U, the figure is at most 0.5; as for A14G C31A A43G, 0.679; as for U13A G50U G68C, 0.515. As for U8C A43C, the figure is 0.939.

Consider C4A A15G, for which the yeast fitness stood at 0.844. As for C24A G56A, the figure is 0.711. As for C5U U16G G41C G51A C60G A70U, the figure is at most 0.5; as for C4G A20U C31G G51A, at most 0.5; as for U26A A40G, 0.657. For G38C C62A G67C, the yeast fitness is at most 0.5. To U7G A65G belongs 1.03.

With U3C G58C G67C, the yeast fitness was determined as 0.701. Take A21G C22A C29A C61U: the yeast fitness is at most 0.5. In the case of G18C C27U C55G A65G G68C, the yeast fitness was at most 0.5. To U8C A15C A21U belongs at most 0.5; to C4G G50A G56A, 0.727. As for C4U A37G G39C A65G, the figure is at most 0.5; as for A15U C22G C31U C46G U54A, at most 0.5.

Take C30A A43C: the yeast fitness turned out to be 0.884. As for G23C G39C A70U, the yeast fitness was at most 0.5.

As to A15U A21C C24G C29U A42C U59G G67U, the yeast fitness was at most 0.5. As for A15G G48A, the figure is 0.879; as for C33G G38C G41C A43C U47G G67C, 0.582; as for C11U G44A, 1.03. To U8A G18C G25C belongs at most 0.5; to A43G U64G, 0.64.

Turning to C4U G48A G50A, the yeast fitness is 0.961. To C24G C30G G39A belongs 0.593; to G12A U35A G58A G68A, 0.561. As for A14U U35C C66G, the figure is at most 0.5. To C29G C49A A70G belongs at most 0.5; to C34G A42C C46U U54A C55G G58C C66A, at most 0.5; to C4A G23A A40C U53C, at most 0.5. Turning to C11G U35A C66G, the yeast fitness was at most 0.5. Regarding U13A A14U C24G U28G C31U C66U, the yeast fitness is at most 0.5. As for U8G A40U G52A A69U, the figure is at most 0.5; as for C5A C31G C55A, at most 0.5; as for C5G C24G C49U G58A G63A, at most 0.5. As for A45C U53A C60G, the yeast fitness came out at 0.536. As for A20U G50A A57U C60G A65U, the figure is 0.531. As for C24G A45G, the figure is 0.637.

With C31U A40U A45U, the yeast fitness was 0.618. Regarding C11U A15C C27A G39C, the yeast fitness was at most 0.5. For G9C C27U G52C, the yeast fitness was at most 0.5. To G41A A43G C60U A70C belongs 0.542; to A15G C24A G63A, at most 0.5; to C30U, 1.01. To G9C U19C A69U belongs 0.656. For U19C A20G G58A, the yeast fitness stood at 0.709. With U3C A43C A69C, the yeast fitness was 0.762. To U7C G10A C24G C34U A43U belongs at most 0.5; to A14C C34G C49A C61U, at most 0.5; to G25A C34U A43U, at most 0.5. To U2G A21C C22U C31U C33U C62A belongs at most 0.5; to U2C G6C G25A A36C, at most 0.5. As for U7C G18C U59G, the figure is at most 0.5. As to C11G U26C, the yeast fitness was determined as 0.569. To C4U C46U A69U belongs 1.16.

Consider C11G C30A A42C C61A, for which the yeast fitness was at most 0.5. For the variant C4A A57C C62U, the yeast fitness was at most 0.5. Take U28G C30U: the yeast fitness is 0.693. As for G12C U32C A65G, the figure is 0.569.

Take A37G G39A C62U G63A: the yeast fitness is at most 0.5. As for C5G G48A C49U, the figure is 0.933. As for U2C C11U G56C C62U, the figure is at most 0.5; as for C24G C66A, 0.576; as for U13A A20C C34U G50C A69U, at most 0.5.

Take C22U U53C G68C: the yeast fitness was at most 0.5. Consider A15G U35A A70U, for which the yeast fitness stood at 0.572. To C24U U26C A40C belongs 0.572. For G12C G23C G50A C55A, the yeast fitness is at most 0.5. On to A14C C24U C29U A40U G68U, for which the yeast fitness was at most 0.5. As for G6A C11U G23A C46A C55A, the figure is at most 0.5; as for C34A A45G G63C, 0.676. For G9A A40C C49U, the yeast fitness was found to be 0.713.

With G25A G41A G67A, the yeast fitness came to 0.59. As to U8C G23C, the yeast fitness was determined as 0.642. For the variant U2G C11G A36C C61G G63A, the yeast fitness was at most 0.5. As for A20U U28G U32G C34G, the figure is 0.513; as for C4A U7G G12C C60U C62G, at most 0.5; as for C29G A40U G67C, 0.517. To U32C G39C G50C belongs at most 0.5; to U28A A43U A65U, at most 0.5. For the variant G12C C33A A42G, the yeast fitness came out at 0.733. To C46A U53A belongs 0.738; to C5U C11G C24U A42C A65C A70U, at most 0.5; to U28A C29G G68C, at most 0.5.

On to U32G C61A, for which the yeast fitness turned out to be 0.535.

On to C24U A36C A45U, for which the yeast fitness stood at 0.513. On to G18C C34G G39C, for which the yeast fitness is at most 0.5. To C11U G48A G51C C60A U64C belongs 0.887.

The values are drawn from the RNAGym collection of RNA variant scans (doi:10.1126/science.aae0568).
